EWS-Fli block: inhibitors of EWS/Fli oncoprotein transcriptional activity; AID 651661; inhibition, % at 12.6 µM; A673 NR0B1-luciferase reporter, viability-normalised; 0.67% of 350,000 active;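 active = mean inhibition of at least 50% after viability correction, with every replicate also passing that limit; inconclusive = mean reaches 50% but only one of two replicates passes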;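 note: firefly luciferase signal divided by Alamar Blue viability fluorescence both relative to DMSO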
N-glyco inh: blocks N-linked glycosylation in D54 reporter cells; D54 ERlucT glycosylation luciferase reporter, 24 h; percent of 100 nM tunicamycin response; reporter increase, % at 12.5 µM; 0.23% of 360,000 active;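 active = mean luciferase reporter signal, scaled so untreated is 0 and the glycosylation-blocking control 100, at or above a set limit in every replicate; inconclusive = mean reaches the limit but not every replicate does; inactive = mean below the limit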;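 note: luciferase carries N-glycosylation sites so blocking glycosylation raises the light; 0% = median of neutral control wells and 100% = median of 100 nM tunicamycin wells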
FN deposition inh: fibronectin deposition inhibition; AH1F fibroblasts, Alexa488-fibronectin deposition fluorescence, overnight; inhibition, % at 12.6 µM; 0.086% of 350,000 active; AID 743247;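 active = mean inhibition across replicates of 30% or more, regardless of how many single replicates reach that level; inconclusive = mean under 30% yet at least half of replicates reach 30%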;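 note: positive control wells lacked labelled fibronectin entirely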
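material = AH1F fibroblast monolayer depositing Alexa488-labelled fibronectin into matrix | amount = 10000 AH1F cells/well | buffer or medium = DMEM plus 2% serum, read in PBS | incubation = 1 h cell adhesion before compound, then overnight fibronectin incubation | detection = fluorescence at 485 nm excitation, 525 nm emission | evaluation = percent inhibition as loss of matrix-bound fibronectin fluorescence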
Env fusion inh: inhibitors of HIV Env-mediated cell fusion | HeLa-JRFL Env/CEM21 cell fusion, luciferase | inhibition, % at 12.3 µM | 1.1% of 360,000 active | AID 651610;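 active = mean replicate inhibition score of at least 50 and every replicate individually at or above 50; inconclusive = only one of the two criteria met; inactive = mean below 50 and not all replicates reaching 50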;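 note: 0% = plate neutral controls and 100% = maraviroc near 300 nM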
MLL AF4-AF9 inh: blocks AF4 peptide binding to human AF9; P42568; 0.47% of 350,000 active; AlphaScreen, biotin-AF4 peptide binding to FLAG-AF9; inhibition, % at 10 µM;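 active = every replicate reaching a set inhibition limit, whatever the replicate mean, cut at about 25% in these data; inconclusive = mean inhibition reaches that limit but some replicates miss it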;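 note: 0% = plate neutral control median and 100% = total signal loss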
Target sequence (P42568 whole entry, looked up): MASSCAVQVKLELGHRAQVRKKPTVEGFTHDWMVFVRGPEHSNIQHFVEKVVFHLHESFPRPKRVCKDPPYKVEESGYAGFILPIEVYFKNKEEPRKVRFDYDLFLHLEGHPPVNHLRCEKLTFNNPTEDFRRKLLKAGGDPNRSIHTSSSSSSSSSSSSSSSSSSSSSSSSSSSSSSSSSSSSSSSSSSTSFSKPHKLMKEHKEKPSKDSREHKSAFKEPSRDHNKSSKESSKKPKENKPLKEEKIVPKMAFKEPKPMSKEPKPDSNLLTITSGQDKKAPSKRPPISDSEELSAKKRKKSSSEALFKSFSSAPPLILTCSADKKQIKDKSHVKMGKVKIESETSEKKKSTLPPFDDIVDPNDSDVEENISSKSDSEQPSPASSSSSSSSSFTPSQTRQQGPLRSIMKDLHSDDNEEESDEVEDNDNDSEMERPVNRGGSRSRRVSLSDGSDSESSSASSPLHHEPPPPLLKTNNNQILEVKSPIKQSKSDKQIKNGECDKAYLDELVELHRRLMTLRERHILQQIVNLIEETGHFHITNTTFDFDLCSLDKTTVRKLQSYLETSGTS
PAX8 inh HTS: PAX8 transcriptional activity inhibition | 1.2% of 360,000 active | RMG-I TPO-luciferase reporter, SteadyGlo, 24 h | AID 652154 | inhibition, % at 12.6 µM;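 active = mean replicate inhibition at least 60% with every replicate also reaching 60%; inconclusive = only one of the two criteria is met; inactive = mean below 60% and not all replicates reaching 60%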;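 note: luciferase light reporting Pax8 driven TPO promoter activity; plate controls were median of neutral control wells for no effect and mitoxantrone controls for full effect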
* hit, by the source's call; ? = inconclusive; · = not tested or not shown; + = active, no number; [ ] = dose if it differs, or a comment. Compounds with a hit are over-represented: about 2.5% of the library has one in this group of screens.

SMILES | EWS-Fli block | N-glyco inh | FN deposition inh | Env fusion inh | MLL AF4-AF9 inh | PAX8 inh HTS
O=C(C[C@H]1CC[C@@H]2[C@H](COC[C@H](O)CN2S(=O)(=O)c2cccc(F)c2)O1)Nc1ccc(-c2ccccc2)cc1 | 2 | · | -12 | · | 1 | 116*
O=S(=O)(NCC[C@H]1CC[C@H](NS(=O)(=O)c2ccccc2Cl)[C@@H](CO)O1)c1ccc(Cl)cc1 | 4 | · | · | -4[16.7 µM] | -2 | 14
COc1ccc(C)c2sc(N(CCN(C)C)C(=O)c3ccc4ccccc4c3)nc12 | 1 | -2 | 5 | 0 | 29* | 14
C[C@@H]1CN([C@H](C)CO)C(=O)c2cc(N(C)C)ccc2O[C@@H](C)CCCCO[C@@H]1CN(C)C(=O)Nc1cccc2ccccc12 | -1 | · | · | -9[16.7 µM] | 9 | 52
CCCC#Cc1cnc2c(c1)C(=O)N([C@@H](C)CO)C[C@@H](C)[C@@H](CN(C)Cc1ccccc1)O2 | 3 | · | · | · | 0 | ·
C[C@H]1CCCCO[C@H](CN(C)C(=O)NC2CCCCC2)[C@@H](C)CN([C@@H](C)CO)C(=O)c2cc(NC(=O)NC3CCCCC3)ccc2O1 | 8 | · | 1 | 5[16.7 µM] | 0 | 66*
CN1c2ccc(-c3ccccc3)cc2[C@@H]2[C@@H](CCN2C(=O)Cc2ccccc2)[C@@H]1CO | 12 | · | -8 | · | 5 | 35
COc1cccc(S(=O)(=O)Nc2ccc3c(c2)[C@H]2C[C@H](CC(=O)N(C)C)O[C@H](CO)[C@H]2O3)c1 | 3 | · | -6 | · | -6 | ·
O=C(NCC[C@H]1CC[C@H](NS(=O)(=O)c2ccc(Cl)cc2)[C@H](CO)O1)Nc1ccc(F)cc1 | -6 | · | -2 | · | 30* | -24
O=C(O)C[C@H]1CC[C@@H](NC(=O)CCN2CCCCC2)[C@H](CO)O1 | 11 | · | 8 | · | -3 | ·
CCCNC(=O)N1CC2(C1)CN(C(=O)COC)[C@@H](CO)c1c2c2ccc(OC)cc2n1C | -12 | · | · | · | -1 | ·
COc1ccc(C2NCCc3cc(OC)c(OC)cc32)cc1OC (stereo not given) | · | 5 | + | 21 | · | ·
COC(=O)c1cccc(CC2(C)C(=O)Nc3cc(-c4ccccc4Cl)ccc32)c1 (stereo not given) | -103 | -2 | -3 | 90* | -2 | -117
Cc1ccc(S(=O)(=O)Nc2ccc3c(c2)C(=O)N([C@@H](C)CO)C[C@@H](C)[C@@H](CN(C)Cc2ccc(C(F)(F)F)cc2)OCCCC[C@H](C)O3)cc1 | 28 | · | -2 | 15[16.7 µM] | -2 | 87*
C[C@@H]1CCCCO[C@@H](CN(C)Cc2ccc(C(F)(F)F)cc2)[C@H](C)CN([C@@H](C)CO)C(=O)c2cc(NC(=O)Nc3ccccc3)ccc2O1 | 3 | · | 1 | 40[16.7 µM] | · | ?
O=C(C[C@@H]1CC[C@H](NC(=O)Nc2cc(F)ccc2F)[C@@H](CO)O1)NCc1ccccn1 | 1 | · | 7 | -42[16.7 µM] | 2 | 4
CO[C@H]1CN(C)C(=O)c2ccc(NC(=O)Nc3ccccc3)cc2OC[C@H](C)N(C(C)=O)C[C@@H]1C | · | · | · | · | -2 | -11
O=C1N(CCS(=O)(=O)c2ccccc2)Cc2ccccc2C[C@@]12N=C(c1ccc(OCCCO)cc1)O[C@H]2c1ccccc1 | 6 | · | · | 30[16.7 µM] | 4 | 94*
O=C(Nc1cccc(F)c1)N1CCCCN2[C@H](CO)[C@@H](c3ccc(C#Cc4ccccc4)cc3)[C@H]2C1 | 42 | · | · | · | 5 | 116*
O=C(NCC[C@@H]1CC[C@@H](NC(=O)c2cccnc2)[C@H](CO)O1)Nc1ccc(C(F)(F)F)cc1 | -79 | · | -4 | 0[16.7 µM] | 26* | -113
COc1ccc(C(=O)CSc2nn3c(=O)c(C(C)(C)C)nnc3s2)cc1 | · | 34* | · | · | · | ·
COc1ccc(S(=O)(=O)Nc2ccc3c(c2)C(=O)N([C@H](C)CO)C[C@H](C)[C@@H](CN(C)Cc2ccc(Cl)c(Cl)c2)OCCCC[C@H](C)O3)cc1 | 17 | · | · | 39[16.7 µM] | · | 47
COc1ccc(CCN(C)C(=O)c2ccc(S(=O)(=O)Nc3ccccc3C)cc2)cc1OC | · | · | · | -12 | 0 | -7
CC1=CC(C)(C)N(C(=O)c2ccccc2)c2ccc(C)cc21 | · | -1 | -10 | 94* | · | ·
CCNC(=O)C[C@@H]1CC[C@H]2[C@@H](COc3ccc(NC(=O)c4cc(C)on4)cc3C(=O)N2C)O1 | -1 | · | 0 | 8[16.7 µM] | 2 | -4
C[C@@H]1CCCCO[C@H](CN(C)S(=O)(=O)c2cccs2)[C@H](C)CN([C@@H](C)CO)C(=O)c2cc(NC(=O)CCC(F)(F)F)ccc2O1 | 2 | · | · | 0[16.7 µM] | 1 | 110*
Cc1cc(NC(=O)Nc2ccccc2F)ccc1Br | -93 | -11 | 39* | -86 | -3 | -193
COc1ccc(/C=C/C(=O)c2ccc3c4c(cccc24)CC3)cc1OC | · | 34* | 4 | -6 | · | -6
O=C(CCl)N=c1sccn1Cc1cccc2ccccc12 | 34 | 0 | -5 | 66* | -2 | 111*

Bioassay records (PubChem)
